Values joined by “and” are separate entries in the source; they are usually repeats but may differ in a detail not shown here. Identical values can stand only once. “Also recorded” adds a separate entry of the source. Like-named read-outs stand apart in the source and are kept apart here. Values belong to the molecule of their own block, whether it stands above or below them.
Assays:
MYC and AR-signaling = test: RNA-seq gene set enrichment analysis of paired metastatic tumor biopsies; assay type: in vivo, human; conditions: four patients, with enzalutamide, median eight weeks of treatment
[1] = Phase 1b/2a safety: treatment-related adverse events; assay type: in vivo, human
Summary of the method: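 Open-label, multicenter phase 1b/2 trial in progressive mCRPC patients resistant to abiraterone and/or enzalutamide. Test compound was given orally once daily, starting at 36 mg, with 3+3 escalation up to 144 mg daily. Expansion cohorts received 48 or 96 mg daily. All patients took enzalutamide 160 mg daily, with a 14-day enzalutamide lead-in if not already on it. Cycles were 28 days. Adverse events were graded by CTC v4.0, with assessments weekly in cycles 1–2, every 2 weeks in cycle 3, then every 4 weeks.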

[2] = test system: metastatic castration-resistant prostate cancer (mCRPC); assay type: in vivo, human
[3] = test system: BET inhibitor target genes MYC, IL-8, CCR1, GPR183, IL1RN; test: Whole blood RNA expression of BET inhibitor target genes; assay type: in vivo, human
Summary of the method: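 mCRPC patients received the oral test compound once daily plus enzalutamide 160 mg daily. Whole blood RNA was sampled pre-dose and 2, 4, 6 and 24 h after the cycle 1 day 1 dose. Panel: MYC, IL-8, CCR1, GPR183, HEXIM1, IL1RN. Expression change was correlated with parent plus active metabolite exposure: AUC0–2 for MYC and GPR183, AUC0–4 for CCR1, IL1RN and IL-8. Exposure was measured by plasma LC/MS/MS.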

mCRPC = conditions: SWITCH phase 2 crossover study; cited from earlier work
[4] = Plasma pharmacokinetics by LC/MS/MS; conditions: steady-state, by ZEN-3694 dose level

SMILES: CNc1nc2ncc(-c3c(C)noc3C)cc2n1Cc1ccccc1 [ZEN-3694]
- Gene set enrichment, on-treatment versus baseline tumor biopsies (MYC and AR-signaling): down-regulation of expression of MYC and AR-signaling
- Treatment-related AE all grades, patients: Fatigue ([1]; 36mg QD n=4): 1
- Treatment-related AE all grades, patients: Visual symptoms ([1]; 36mg QD n=4): 3
- Treatment-related AE all grades, patients: Weight loss & Abnormal WL ([1]; 36mg QD n=4): 1
- Treatment-related AE all grades, patients: Constipation ([1]; 48 mg QD n=21): 1
- Treatment-related AE all grades, patients: Decreased Appetite ([1]; 48 mg QD n=21): 2
- Treatment-related AE all grades, patients: Dysgeusia ([1]; 48 mg QD n=21): 2
- Treatment-related AE all grades, patients: Dyspepsia ([1]; 48 mg QD n=21): 1
- Treatment-related AE all grades, patients: Fatigue ([1]; 48 mg QD n=21): 8
- Treatment-related AE all grades, patients: Nausea ([1]; 48 mg QD n=21): 7
- Treatment-related AE all grades, patients: Photopsia ([1]; 48 mg QD n=21): 1
- Treatment-related AE all grades, patients: Photosensitivity ([1]; 48 mg QD n=21): 2
- Treatment-related AE all grades, patients: Rash maculopapular ([1]; 48 mg QD n=21): 3
- Treatment-related AE all grades, patients: Thrombocytopenia ([1]; 48 mg QD n=21): 1
- Treatment-related AE all grades, patients: Visual symptoms ([1]; 48 mg QD n=21): 12
- Treatment-related AE all grades, patients: Vomiting ([1]; 48 mg QD n=21): 1
- Treatment-related AE all grades, patients: Decreased Appetite ([1]; 72mg QD n=6): 1
- Treatment-related AE all grades, patients: Diarrhea ([1]; 72mg QD n=6): 1
- Treatment-related AE all grades, patients: Dizziness ([1]; 72mg QD n=6): 1
- Treatment-related AE all grades, patients: Dysgeusia ([1]; 72mg QD n=6): 0
- Treatment-related AE all grades, patients: Fatigue ([1]; 72mg QD n=6): 2
- Treatment-related AE all grades, patients: Nausea ([1]; 72mg QD n=6): 3
- Treatment-related AE all grades, patients: Taste disorder ([1]; 72mg QD n=6): 1
- Treatment-related AE all grades, patients: Thrombocytopenia ([1]; 72mg QD n=6): 2
- Treatment-related AE all grades, patients: Visual symptoms ([1]; 72mg QD n=6): 6
- Treatment-related AE all grades, patients: Weight loss & Abnormal WL ([1]; 72mg QD n=6): 1
- Treatment-related AE all grades, patients: Blood creatinine Increased ([1]; 96mg QD n=31): 3
- Treatment-related AE all grades, patients: Constipation ([1]; 96mg QD n=31): 3
- Treatment-related AE all grades, patients: Decreased Appetite ([1]; 96mg QD n=31): 10
- Treatment-related AE all grades, patients: Diarrhea ([1]; 96mg QD n=31): 5
- Treatment-related AE all grades, patients: Dizziness ([1]; 96mg QD n=31): 3
- Treatment-related AE all grades, patients: Dysgeusia ([1]; 96mg QD n=31): 10
- Treatment-related AE all grades, patients: Dyspepsia ([1]; 96mg QD n=31): 2
- Treatment-related AE all grades, patients: Fatigue ([1]; 96mg QD n=31): 13
- Treatment-related AE all grades, patients: Nasal congestion ([1]; 96mg QD n=31): 3
- Treatment-related AE all grades, patients: Nausea ([1]; 96mg QD n=31): 17
- Treatment-related AE all grades, patients: Photopsia ([1]; 96mg QD n=31): 3
- Treatment-related AE all grades, patients: Photosensitivity ([1]; 96mg QD n=31): 3
- Treatment-related AE all grades, patients: Rash ([1]; 96mg QD n=31): 3
- Treatment-related AE all grades, patients: Rash maculopapular ([1]; 96mg QD n=31): 1
- Treatment-related AE all grades, patients: Taste disorder ([1]; 96mg QD n=31): 3
- Treatment-related AE all grades, patients: Thrombocytopenia ([1]; 96mg QD n=31): 6
- Treatment-related AE all grades, patients: Vision blurred ([1]; 96mg QD n=31): 2
- Treatment-related AE all grades, patients: Visual symptoms ([1]; 96mg QD n=31): 17
- Treatment-related AE all grades, patients: Vomiting ([1]; 96mg QD n=31): 3
- Treatment-related AE all grades, patients: Weight loss & Abnormal WL ([1]; 96mg QD n=31): 3
- Dose-limiting toxicity ([1]; 96 mg/day dose level, Grade 3 nausea, cycle 1): One patient
- Treatment-related AE all grades, patients: Decreased Appetite ([1]; 120mg QD N=4): 3
- Treatment-related AE all grades, patients: Dysgeusia ([1]; 120mg QD N=4): 1
- Treatment-related AE all grades, patients: Fatigue ([1]; 120mg QD N=4): 3
- Treatment-related AE all grades, patients: Nausea ([1]; 120mg QD N=4): 3
- Treatment-related AE all grades, patients: Vision blurred ([1]; 120mg QD N=4): 1
- Treatment-related AE all grades, patients: Visual symptoms ([1]; 120mg QD N=4): 4
- Treatment-related AE all grades, patients: Vomiting ([1]; 120mg QD N=4): 1
- Treatment-related AE all grades, patients: Weight loss & Abnormal WL ([1]; 120mg QD N=4): 1
- Patients requiring dose reduction and/or discontinuation ([1]; 120 mg/day): 75%
- Treatment-related AE all grades, patients: Decreased Appetite ([1]; 144mg QD N=3): 2
- Treatment-related AE all grades, patients: Dysgeusia ([1]; 144mg QD N=3): 3
- Treatment-related AE all grades, patients: Fatigue ([1]; 144mg QD N=3): 1
- Treatment-related AE all grades, patients: Nausea ([1]; 144mg QD N=3): 2
- Treatment-related AE all grades, patients: Rash maculopapular ([1]; 144mg QD N=3): 1
- Treatment-related AE all grades, patients: Thrombocytopenia ([1]; 144mg QD N=3): 1
- Treatment-related AE all grades, patients: Visual symptoms ([1]; 144mg QD N=3): 2
- Treatment-related AE all grades, patients: Weight loss & Abnormal WL ([1]; 144mg QD N=3): 2
- Patients requiring dose reduction and/or discontinuation ([1]; 144 mg/day): 100%
- Treatment-related AE all grades, patients: Blood creatinine Increased ([1]; 6Dmg QD n=6): 2
- Treatment-related AE all grades, patients: Decreased Appetite ([1]; 6Dmg QD n=6): 2
- Treatment-related AE all grades, patients: Dysgeusia ([1]; 6Dmg QD n=6): 0
- Treatment-related AE all grades, patients: Fatigue ([1]; 6Dmg QD n=6): 1
- Treatment-related AE all grades, patients: Nausea ([1]; 6Dmg QD n=6): 2
- Treatment-related AE all grades, patients: Taste disorder ([1]; 6Dmg QD n=6): 1
- Treatment-related AE all grades, patients: Thrombocytopenia ([1]; 6Dmg QD n=6): 1
- Treatment-related AE all grades, patients: Visual symptoms ([1]; 6Dmg QD n=6): 4
- Treatment-related AE all grades, patients: Blood creatinine Increased ([1]; TOTAL n=75): 5 (6.7) n (%)
- Treatment-related AE all grades, patients: Constipation ([1]; TOTAL n=75): 4 (5.3) n (%)
- Treatment-related AE all grades, patients: Decreased Appetite ([1]; TOTAL n=75): 20 (26.7) n (%)
- Treatment-related AE all grades, patients: Diarrhea ([1]; TOTAL n=75): 6(8) n (%)
- Treatment-related AE all grades, patients: Dizziness ([1]; TOTAL n=75): 4 (5.3) n (%)
- Treatment-related AE all grades, patients: Dysgeusia ([1]; TOTAL n=75): 16 (21.3) n (%)
- Treatment-related AE all grades, patients: Dyspepsia ([1]; TOTAL n=75): 3(4) n (%)
- Treatment-related AE all grades, patients: Fatigue ([1]; TOTAL n=75): 29 (38.7) n (%)
- Treatment-related AE all grades, patients: Nasal congestion ([1]; TOTAL n=75): 3(4) n (%)
- Treatment-related AE all grades, patients: Nausea ([1]; TOTAL n=75): 34 (45.3) n (%)
- Treatment-related AE all grades, patients: Photopsia ([1]; TOTAL n=75): 4 (5.3) n (%)
- Treatment-related AE all grades, patients: Photosensitivity ([1]; TOTAL n=75): 5 (6.7) n (%)
- Treatment-related AE all grades, patients: Rash ([1]; TOTAL n=75): 3(4) n (%)
- Treatment-related AE all grades, patients: Rash maculopapular ([1]; TOTAL n=75): 5 (6.7) n (%)
- Treatment-related AE all grades, patients: Taste disorder ([1]; TOTAL n=75): 5 (6.7) n (%)
- Treatment-related AE all grades, patients: Thrombocytopenia ([1]; TOTAL n=75): 11 (14.7) n (%)
- Treatment-related AE all grades, patients: Vision blurred ([1]; TOTAL n=75): 3(4) n (%)
- Treatment-related AE all grades, patients: Visual symptoms ([1]; TOTAL n=75): 48 (64) n (%)
- Treatment-related AE all grades, patients: Vomiting ([1]; TOTAL n=75): 5 (6.7) n (%)
- Treatment-related AE all grades, patients: Weight loss & Abnormal WL ([1]; TOTAL n=75): 8(10.7) n (%)
- Maximum tolerated dose ([1]; ZEN-3694 36 to 144 mg daily with enzalutamide 160 mg daily): without reaching an MTD; also recorded: not reached
- Patients requiring dose reduction and/or treatment discontinuation due to adverse events ([1]; all dose levels, 24/75): 32%
- Patients with Grade ≥ 3 treatment-related adverse event ([1]; all dose levels, n=75, with enzalutamide): 18.7%
- Patients requiring dose reduction and/or discontinuation ([1]; doses from 36 mg – 96 mg/day): 10%−35%
- Recommended phase 2 dose ([1]; in combination with enzalutamide): 96 mg/day
- Grade ≥ 3 nausea ([1]; n=75, with enzalutamide): 4%
- Patients discontinued for adverse event ([1]; nine patients): 12%
- Patients remaining on treatment without progression at data cut-off ([2]; 7 patients): 9%
- Patients on treatment greater than 24 months without progression ([2]; four patients): 5%
- Median time to progression (TTP) ([2]; higher canonical AR transcriptional activity in baseline biopsy): 19 weeks
- Composite median radiographic or clinical progression-free survival ([2]; overall cohort): 5.5 months
- Median radiographic progression-free survival (rPFS) ([2]; overall cohort, with enzalutamide): 9.0 months and 9 months
- Median rPFS ([2]; patients that had progressed on abiraterone): 7.8 months
- Median rPFS ([2]; primary resistance to prior first-line AR targeted therapy, progression within 6 months, N = 12): 10.6 months
- Composite median PFS ([2]; primary resistance, progression within 16 weeks, N = 5): 10.6 months
- Composite median radiographic or clinical progression-free survival ([2]; prior progression on abiraterone): 5.5 months
- Median rPFS ([2]; radiographic progression at study entry): 7.8 months
- Median rPFS ([2]; serum PSA consistently rose beyond 12 weeks, N = 21): 7.2 months
- Median rPFS ([2]; tumors with high AR activity): 4.3 months
- Median rPFS ([2]; tumors with low AR score): 10.4 months
- Median TTP ([2]; without aggressive variant clinical features, p = 0.24): 5.5 months
- Mean difference in whole blood RNA expression of BETi targets ([3]; 4 hours post-ZEN-3694 dose, p ≤ 0.0001): up to 4 fold
- Decrease in whole blood mRNA levels of BET inhibitor target genes MYC, IL-8, CCR1, GPR183, IL1RN ([3]; dose-dependent, post-C1D1 dose): 2–4 fold
- Dose level at which decrease in BET inhibitor target gene expression plateaus ([3]; in vivo): ≥ 96 mg
- Duration of decrease in whole blood mRNA levels of BET inhibitor target genes ([3]; in vivo): at least 8 hours

SMILES: C[C@]12CC[C@H](O)CC1=CC[C@@H]1[C@@H]2CC[C@]2(C)C(c3cccnc3)=CC[C@@H]12 [abiraterone]
- Median PFS, second line (mCRPC): 1.7 months

- Impact of ZEN-3694 on concentration [4]: no significant impact
SMILES: CNC(=O)c1ccc(N2C(=S)N(c3ccc(C#N)c(C(F)(F)F)c3)C(=O)C2(C)C)cc1F [enzalutamide]
- Median PFS, second line (mCRPC): 3.5 months

Reference: PMC7572827 (Clinical cancer research : an official journal of the …, 2020)
